The record followed here is ChEMBL document CHEMBL1122179, “1-(alkylamino)isochromans: hypotensives with peripheral and central activities” (J Med Chem, 1982).

Activity calls are given as the source filed them. The calls are words filed in the database; no cut-off is given here.

The test system of assay [1] is Rattus norvegicus. Briefly: Delta BP refers to oral hypotensive activity of compound which is evaluated at 4 hr and 24 hr in restrained, normotensive conscious rats at a dose of 50 mg/kg; -13/-19. It counts as functional. The essentials:
(§1)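 Female Sprague-Dawley rats, normotensive, restrained in a towel. Blood pressure was read directly via chronic indwelling aortic cannulas exteriorized at the nape, before and 4 and 24 h after an oral dose suspended in carboxymethylcellulose (10 mL/kg). Values from two animals were averaged at each time; a mean change of at least 5 mmHg was taken as significant (p < 0.05).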

The test system of assay [2] is Rattus norvegicus. Briefly: Delta BP refers to oral hypotensive activity of compound which is evaluated at 4 hr and 24 hr in restrained, normotensive conscious rats at a dose of 50 mg/kg. It counts as functional, organism-based. Details: dose 50 mg/kg. In outline: as §1
The test system of assay [3] is Rattus norvegicus. As to the kind of experiment: Delta BP refers to oral hypotensive activity of compound which is evaluated at 4 hr and 24 hr in restrained, normotensive conscious rats at a dose of 50 mg/kg; -16/-26. Format: functional. In outline: as §1
Assay [4] has as its system Rattus norvegicus. Briefly: Delta BP refers to oral hypotensive activity of compound which is evaluated at 4 hr and 24 hr in restrained, normotensive conscious rats at a dose of 50 mg/kg; -15/3. It counts as functional. In outline: as §1
In assay [5] the test system is Rattus norvegicus. As to the kind of experiment: Delta BP refers to oral hypotensive activity of compound which is evaluated at 4 hr and 24 hr in restrained, normotensive conscious rats at a dose of 50 mg/kg; -17/-16. It counts as functional. The essentials: as §1
In assay [6] the test system is Rattus norvegicus. Briefly: Delta BP refers to oral hypotensive activity of compound which is evaluated at 4 hr and 24 hr in restrained, normotensive conscious rats at a dose of 50 mg/kg; 2/2. Format: functional. The essentials: as §1
The subject of assay [7] is Rattus norvegicus. As to the kind of experiment: Delta BP refers to oral hypotensive activity of compound which is evaluated at 4 hr and 24 hr in restrained, normotensive conscious rats at a dose of 15 mg/kg; -8/-10. It counts as functional. The essentials: as §1
Assay [8] has as its system Rattus norvegicus. As to the kind of experiment: Delta BP refers to oral hypotensive activity of compound which is evaluated at 4 hr and 24 hr in restrained, normotensive conscious rats at a dose of 50 mg/kg; -18/-28. It counts as functional. In outline:
as §1

Assay [9] deals with Rattus norvegicus. As to the kind of experiment: Delta BP refers to oral hypotensive activity of compound which is evaluated at 4 hr and 24 hr in restrained, normotensive conscious rats at a dose of 50 mg/kg; -3/-1. Format: functional. The essentials:
as §1

For assay [10], the system named is Rattus norvegicus. As to the kind of experiment: Delta BP refers to oral hypotensive activity of compound which is evaluated at 4 hr and 24 hr in restrained, normotensive conscious rats at a dose of 50 mg/kg; -8/-10. Format: functional. The essentials:
as §1

The test system of assay [11] is Rattus norvegicus. Briefly: Delta BP refers to oral hypotensive activity of compound which is evaluated at 4 hr and 24 hr in restrained, normotensive conscious rats at a dose of 50 mg/kg; 0/-1. It counts as functional. In outline:
as §1

Assay [12] deals with Rattus norvegicus. As to the kind of experiment: Delta BP refers to oral hypotensive activity of compound which is evaluated at 4 hr and 24 hr in restrained, normotensive conscious rats at a dose of 50 mg/kg; -15/-3. It counts as functional. In outline:
as §1

The test system of assay [13] is Rattus norvegicus. As to the kind of experiment: Delta BP refers to oral hypotensive activity of compound which is evaluated at 4 hr and 24 hr in restrained, normotensive conscious rats at a dose of 50 mg/kg; -4/-2. Format: functional. The essentials:
as §1

In [1], `COc1cc2c(cc1OC)C(CN1CCN(c3ccc(Cl)cc3)CC1)OCC2` (stereo not drawn) came in with a Delta blood pressure of -13 mmHg. `COc1cc2c(cc1OC)C(C)(CCCN1CCN(c3ccccc3Cl)CC1)OCC2` (stereo not drawn): the Delta blood pressure result in assay [2] is “inactive”. In turn, `COc1cc2c(cc1OC)C(CCN1CCN(c3ccc(F)cc3)CC1)OC(C)(C)C2` (stereo not drawn) gave a Delta blood pressure in [3] of -16 mmHg.

For `COc1cc2c(cc1OC)C(CCN1CCN(c3ccccc3Cl)CC1)OC(C)(C)C2` (stereo not drawn), the Delta blood pressure result in [2] is “inactive”. On to `COc1cc2c(cc1OC)C(CCN1CCN(c3ccccc3OC)CC1)OC(C)(C)C2` (stereo not drawn), for which the Delta blood pressure is on record as -15 mmHg in assay [4] and -17 mmHg in assay [5]. In the case of `COc1cc2c(cc1OC)C(C)(CCN1CCN(c3ccc(F)cc3)CC1)OCC2` (stereo not drawn), the Delta blood pressure in assay [3] is -16 mmHg. For `COc1cc2c(cc1OC)C(C)(CCN1CCN(c3cccc(Cl)c3)CC1)OCC2` (stereo not drawn), in assay [2], the Delta blood pressure entry was “inactive”. In assay [6], `COc1cc2c(cc1OC)C(CN1CCN(c3cccc(C(F)(F)F)c3)CC1)OCC2` (stereo not drawn) yielded a Delta blood pressure of 2 mmHg. `COc1cc2c(cc1OC)C(C)(CCN1CCN(c3ccccc3C)CC1)OCC2` (stereo not drawn): the Delta blood pressure entry in assay [2] was “inactive”. Take `COc1cc2c(cc1OC)C(C)(C)COC2CCN1CCN(c2ccccc2C)CC1` (stereo not drawn): the figures for the Delta blood pressure in [7] and in [8] were -8 mmHg and -18 mmHg, respectively. As for `COc1cc2c(cc1OC)C(C)(CCN1CCN(c3ccccc3Cl)CC1)OCC2` (stereo not drawn), the Delta blood pressure in assay [9] is -3 mmHg. Regarding `COc1cc2c(cc1OC)C(CCN1CCN(c3ccccc3OC)CC1)OCC2` (stereo not drawn), the Delta blood pressure result in assay [2] is “inactive”. Still for that read-out and setting: the same measure for `COc1cc2c(cc1OC)C(CCN1CCN(c3cccc(Cl)c3)CC1)OC(C)(C)C2` (stereo not drawn): “inactive”; for `COc1cc2c(cc1OC)C(CCN1CCN(c3ccccc3)CC1)OC(C)(C)C2` (stereo not drawn): “inactive”. In turn, `COc1cc2c(cc1OC)C(C)(CCN1CCN(c3ccc(Cl)cc3)CC1)OCC2` (stereo not drawn) registered a Delta blood pressure in assay [10] of -8 mmHg. Take `COc1cc2c(cc1OC)C(C)(CCCN1CCN(c3cccc(C(F)(F)F)c3)CC1)OCC2` (stereo not drawn): the Delta blood pressure entry in assay [2] was “inactive”. Consider `COc1cc2c(cc1OC)C(C)(C)COC2CCN1CCN(c2ccccc2OC)CC1` (stereo not drawn), for which the Delta blood pressure entry in assay [2] was “inactive”.

Take `COc1cc2c(cc1OC)C(CN1CCN(c3cccc(Cl)c3)CC1)OCC2` (stereo not drawn): in assay [2], the Delta blood pressure result is “inactive”.

With `COc1cc2c(cc1OC)C(C)(CCCN1CCN(c3cccc(Cl)c3)CC1)OCC2` (stereo not drawn), in assay [2], the Delta blood pressure result is “inactive”. The same measure, in the same setting: the result for `COc1cc2c(cc1OC)C(CN1CCN(c3ccccn3)CC1)OCC2` (stereo not drawn) reads “inactive”. With `COc1cc2c(cc1OC)C(C)(CCCN1CCN(c3ccccc3OC)CC1)OCC2` (stereo not drawn), the Delta blood pressure result in assay [2] is “inactive”. In turn, `COc1cc2c(cc1OC)C(C)(C)COC2CCN1CCN(c2cccc(C(F)(F)F)c2)CC1` (stereo not drawn) yielded a Delta blood pressure in [11] of 0 mmHg. With `COc1cc2c(cc1OC)C(CN1CCN(c3ccccc3OC)CC1)OCC2` (stereo not drawn), the Delta blood pressure in assay [12] is on record as -15 mmHg. For the compound `COc1cc2c(cc1OC)C(C)(C)COC2CCN1CCN(c2ccccn2)CC1` (stereo not drawn), the Delta blood pressure entry in [2] is “inactive”. `COc1cc2c(cc1OC)C(C)(CCCN1CCN(c3ccccc3)CC1)OCC2` (stereo not drawn) had a Delta blood pressure in [13] of -4 mmHg. Turning to `COc1cc2c(cc1OC)C(CN1CCN(c3ccccc3Cl)CC1)OCC2` (stereo not drawn), the Delta blood pressure entry in [2] was “inactive”.
